Screens: PubChem, Johns Hopkins Ion Channel Center
KCNQ1 act = potentiates or activates the human KCNQ1 potassium channel; B-score at 10 µM; 0.35% of 310,000 active; CHO-K1 KCNQ1, thallium flux FluxOR fluorescence; active compounds read high; AID 2648; P51787;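 active = fluorescence ratio B-score, a plate-corrected score, at least three library SD, with initial intensity B-score within 5 SD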
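System: CHO-K1 cells stably expressing KCNQ1 / Medium: assay buffer for compound exposure, DMSO matched across wells / Reagent: thallium- and potassium-containing depolarizing buffer / Compound: one concentration, matched DMSO / Incubation: 20 min compound pretreatment at room temperature / Measured by: kinetic FluxOR fluorescence, 10 s baseline plus 110 s post-stimulus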
KCNQ1 block = inhibitors of human KCNQ1 potassium channel; P51787; CHO-K1 KCNQ1, FluxOR thallium flux fluorescence; active compounds read high; B-score at 10 µM; 1.3% of 310,000 active; AID 2642;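 active = compounds whose thallium flux B-score, printed positive for inhibition, exceeds three library SD while starting fluorescence stays within three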;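 also: channel opened by potassium depolarization with thallium stimulus after 20 min compound exposure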
KCNK3 block = human KCNK3 channel inhibition, primary screen. O14649. CHO-KCNK3 thallium flux, FluxOR fluorescence; active compounds read low. B-score at 10 µM. 0.84% of 340,000 active. AID 602410;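 active = B-score under library mean minus 4 SD, starting fluorescence ratio at most library mean plus 5 SD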;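 also: more negative B-score means stronger inhibition of thallium flux through KCNK3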
KCNK9 block = blocks the human KCNK9 two-pore domain potassium channel; 1.2% of 310,000 active; Q9NPC2; AID 488922; HEK293 KCNK9, FluxOR thallium flux fluorescence; active compounds read low; B-score at 10 µM;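 active = ratio B-score over 3 SD below the library mean, with starting fluorescence within 5 SD of its mean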;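 also: negative B-score means less thallium flux so channel inhibition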
Target sequence (Q9NPC2 whole entry, looked up, the tested form may be a part): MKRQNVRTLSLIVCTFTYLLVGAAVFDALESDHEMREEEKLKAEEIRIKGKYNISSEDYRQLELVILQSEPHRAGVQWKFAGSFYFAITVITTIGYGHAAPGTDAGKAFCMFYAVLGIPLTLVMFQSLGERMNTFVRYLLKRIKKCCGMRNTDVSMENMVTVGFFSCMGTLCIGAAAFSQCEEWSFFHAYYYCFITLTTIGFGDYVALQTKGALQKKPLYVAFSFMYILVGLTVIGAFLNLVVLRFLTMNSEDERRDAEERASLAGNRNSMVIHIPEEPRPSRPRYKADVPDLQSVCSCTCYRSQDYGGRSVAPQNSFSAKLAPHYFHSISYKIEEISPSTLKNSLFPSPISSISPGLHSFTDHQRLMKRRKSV
Kir21 inh = Kir2.1 (mouse) channel inhibition; P35561; HEK293-Kir2.1, FluxOR thallium flux fluorescence; active compounds read low; B-score at 10 µM; 0.85% of 310,000 active; AID 1672;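 active = fluorescence ratio B-score at or below minus 3 SD of library scores, with starting-brightness B-score within 2 SD, cut at about -4.2 in these data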;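 also: channel flux triggered by added potassium and thallium sulfate stimulus; B-score of peak minus minimum fluorescence over baseline after thallium stimulus; more negative B-score means stronger Kir2.1 block with less thallium influx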
hERG rescue = shields human hERG channel from block by proarrhythmic agents. CHO-hERG, FluxOR thallium flux, dofetilide IC70 present. Q12809. activation (rescue from dofetilide block), less the hit threshold, % at 10 µM. 0.51% of 310,000 active. AID 1511;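 active = activation above the mean of controls blocked by dofetilide plus 5 SD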;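 also: thallium influx through hERG after potassium depolarization seen as dye fluorescence rise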
* hit, by the source's call; i = inactive; . = no result given. Only some compounds are listed: those with a hit (about 3.7% of all), similar ones and a draw of the others.

SMILES | KCNQ1 act | KCNQ1 block | KCNK3 block | KCNK9 block | Kir21 inh | hERG rescue
Nc1nc(Nc2ccc(Cl)cc2)nc2ccccc12 | i | i | i | i | -14* | -26
COc1ccc(-c2csc(N(CCCN(C)C)C(=O)c3ccccc3Cl)n2)cc1 | 11* | i | i | i | -2.4 | -4
CN(CC(=O)Nc1cccc(S(=O)(=O)N2CCCC2)c1)CC(=O)Nc1ccc(F)c(F)c1F | . | . | i | . | . | .
COc1ccc(OC)c(NC(=O)C(=O)NCCC2=CCCCC2)c1 | i | i | i | i | -0.06 | -3
COC(=O)c1cc(CSC(=N)N)ccc1OCCC(C)C | i | i | i | i | -9.5* | -9
COc1ccc(C2=CCCC2)c(OC)c1 | . | . | i | . | . | .
O=C(c1cc(-c2ccccc2Cl)nc2ccccc12)N1CCN(c2ccccc2O)CC1 | i | 6* | i | i | -0.35 | -26
COc1ccc(C(C(=O)NC2CCCC2)N(Cc2cccnc2)C(=O)c2snc(C(N)=O)c2N)cc1 (stereo unspecified) | i | i | i | i | -0.39 | -7
C=CCN1C(=O)/C(=C/c2ccc(OC(C)=O)c(OCC)c2[N+](=O)[O-])SC1=S | i | 12* | i | i | -0.68 | -39
CCn1c(=S)[nH]c2c(c1=O)C(C)(C)Cc1ccccc1-2 | 17* | i | i | i | 0.86 | 45*
NC(=O)c1nsc(C(=O)N(c2ccc(Cl)cc2)C(C(=O)NCC2CCCO2)c2cccs2)c1N (stereo unspecified) | i | i | i | i | 0.01 | -5
Clc1ccc(OCCCNCc2ccccc2)c(Br)c1 | i | i | i | i | -16* | -20
N#CC1(Cc2ccccc2Cl)c2ccccc2C=CN1C(=O)c1ccccc1 (stereo unspecified) | i | 8* | i | i | 0.29 | -12
O=C(CCN1c2ccccc2Sc2ccccc21)Oc1ccccc1 | i | i | i | i | -1.5 | -10
CCn1c(=S)[nH]c2scc(-c3cccs3)c2c1=O | 112* | i | i | i | 0.07 | 100*
Cc1ccc(S(=O)(=O)NCC(=O)OCC(=O)N2CCN(C(=O)c3ccco3)CC2)cc1C | i | i | i | i | 1.2 | -8
O=C(O)Cc1ccc(O)c(O)c1 | i | i | i | i | 0.76 | -4
Oc1ccccc1CN1CCC(C(O)(c2ccccc2)c2ccccc2)CC1 | i | i | i | i | -5.2* | -9
CS(=O)(=O)Nc1cccc(C2=NN(S(=O)(=O)c3ccc(F)cc3)C(c3cccs3)C2)c1 (stereo unspecified) | i | i | i | i | -2.2 | -15
O=C(NC(=S)N1CCc2ccccc21)c1ccc(Br)o1 | 81* | i | i | i | -0.42 | 12*
O=S(=O)(c1ccccc1)N1CCCC1c1cccs1 (stereo unspecified) | i | i | i | i | -5.4* | -15
Cc1ccc(S(=O)(=O)N2CCCC(CCC(=O)NCc3ccccc3F)C2)s1 (stereo unspecified) | i | i | i | -8* | -1.4 | -3
Cc1cc(C)c(OCCCNCc2ccccc2)c(Br)c1 | i | i | i | i | -16* | -14
Cc1c(C)n2c(SCC(=O)Nc3cccc4ccccc34)nnc2[nH]c1=O | i | i | i | i | -0.46 | -2
CN(CCOc1ccccc1)C(=O)CNC(=O)c1ccc(C(C)(C)C)cc1 | . | . | i | . | . | .
CC(=O)Nc1cccc(OCC(=O)NC(C)c2ccc3ccccc3c2)c1 (stereo unspecified) | i | i | i | i | -6.2* | -7
O=C(c1ccco1)N1CCN(C(=O)c2ccc(-c3ccccc3Cl)o2)CC1 | . | . | i | . | . | .
COc1ccccc1CNS(=O)(=O)c1ccc(N2CCCC2)cc1Br | . | . | i | . | . | .
O=C(N=C1SC2CS(=O)(=O)CC2N1c1ccccc1)C1CCCCC1 (stereo unspecified) | i | i | i | i | -0.51 | -2
COc1cc(C(C[N+](=O)[O-])c2c(-c3ccccc3)cc3ccccn23)cc(OC)c1OC (stereo unspecified) | i | i | i | -7.9* | 1.2 | -4
